Results taken from ChEMBL document CHEMBL3407434, “Antivascular and anti-parasite activities of natural and hemisynthetic flavonoids from New Caledonian Gardenia species (Rubiaceae)” (Eur J Med Chem, 2015).
pIC50: −log10 of the molar value.

Key:
[1] = Antivascular activity in human EAhy926 cells assessed as concentration require to adopt rounding shape after 2 hrs by microscopic analysis; assay type: functional, EA.hy 926
[2] = tested on: Trypanosoma brucei gambiense; assay: Antitrypanosomal activity against Trypanosoma brucei gambiense Feo assessed as parasite growth inhibition at 10 uM after 72 hrs by fluorescence assay relative to control; assay type: functional; conditions: read-out: GI
How it was run: (§1)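 Bloodstream-form T. b. gambiense Feo at 10^5 parasites/mL, screened at 50 and 10 µM in triplicate. Incubated 72 h at 37 °C under 5% CO2. Values are percent of untreated controls. Pentamidine served as positive control.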

Leishmania amazonensis = assay: Leishmanicidal activity against promastigote stage of Leishmania amazonensis MHOM/BR/PH8 after 48 hrs by MTT assay; assay type: functional, organism-based; conditions: MHOM/BR/PH8, 48 h
How it was run: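 L. amazonensis MHOM/BR/PH8 promastigotes in Schneider's medium with 20% heat-inactivated FCS, at 10^5 per well in log phase. MTT was added for 4 h at 37 °C, formazan dissolved in DMSO and read at 570 nm. Amphotericin B was the reference drug.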

B16 = assay: Cytotoxicity against mouse B16 cells assessed as cell viability after 48 hrs by MTT assay; assay type: cell-based; conditions: B16, 48 h
How it was run: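 B16 murine melanoma cells, 5000/well, treated 24 h after plating. Compounds were tested at 0.01 to 100 µM final (DMSO stock 2.5 mg/mL), in triplicate, for 48 h at 37 °C under 5% CO2.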

[3] = Cytotoxicity against rat L6 cells assessed as viable cells at 1 uM after 72 hrs by MTT assay relative to control; assay type: cell-based; conditions: read-out: Activity
How it was run: (§2)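 L6 rat skeletal myoblasts, about 4 × 10^4 cells/well, dosed 24 h after seeding at 10 and 1 µM, in triplicate. After 72 h, MTT was added for 2 h, formazan was dissolved in detergent for 2 h at room temperature in the dark, and absorbance was read at 570 nm. Results are given as percent viable cells.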

[4] = Cytotoxicity against rat L6 cells assessed as viable cells at 10 uM after 72 hrs by MTT assay relative to control; assay type: cell-based; conditions: read-out: Activity; how it was run: as §2
Plasmodium falciparum [5] = assay: Antiplasmodial activity against Plasmodium falciparum FcB1/Columbia infected in human red blood cells assessed as parasite growth inhibition at 10 uM after 48 hrs by [3H]-hypoxanthine incorporation assay relative to control; assay type: functional; conditions: read-out: GI
How it was run: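 P. falciparum FcB1 (Colombia) grown in human red cells, in triplicate. Screened at 50 and 10 µM in 96-well plates for 48 h at 37 °C under reduced oxygen, then [3H]-hypoxanthine was added and incorporation counted. Counts per minute are given as percent of untreated controls.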

[6] = tested on: Trypanosoma brucei gambiense; assay: Antitrypanosomal activity against Trypanosoma brucei gambiense Feo assessed as parasite growth inhibition at 50 uM after 72 hrs by fluorescence assay relative to control; assay type: functional; conditions: read-out: GI; how it was run: as §1
Tubulin = assay: Inhibition of tubulin (unknown origin) polymerization preincubated for 45 mins followed by GTP addition measured after 2 hrs by fluorescence assay; assay type: protein-complex assay, Homo sapiens
Tubulin (Homo sapiens) = Tubulin (Homo sapiens) (UniProt P68371+Q9H4B7+P0DPH7+P68366+Q13509+Q71U36+P04350+Q3ZCM7+P07437+P68363+Q9BQE3+Q6PEY2+Q13885+Q9BVA1+Q9BUF5); assay: Inhibition of tubulin (unknown origin) polymerization at 30 uM preincubated for 45 mins followed by GTP addition measured after 2 hrs by fluorescence assay relative to control; assay type: protein-complex assay
Plasmodium falciparum [7] = assay: Antiplasmodial activity against Plasmodium falciparum FcB1/Columbia infected in human red blood cells assessed as parasite growth inhibition after 48 hrs by [3H]-hypoxanthine incorporation assay; assay type: functional, organism-based
How it was run: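 P. falciparum FcB1 (Colombia) grown in human red cells, in triplicate. Screened at 50 and 10 µM in 96-well plates for 48 h at 37 °C under reduced oxygen, then [3H]-hypoxanthine was added and incorporation counted. Counts per minute are given as percent of untreated controls. Selected compounds were then re-run at 100 to 0.195 µM, with IC50 taken from sigmoidal inhibition curves.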

[8] = tested on: Trypanosoma brucei gambiense; assay: Antitrypanosomal activity against Trypanosoma brucei gambiense Feo assessed as parasite growth inhibition after 72 hrs by fluorescence assay; assay type: functional, organism-based
How it was run: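 Bloodstream-form T. b. gambiense Feo at 10^5 parasites/mL, screened at 50 and 10 µM in triplicate. Incubated 72 h at 37 °C under 5% CO2. Resazurin (45 µM final) was added for 4 h at 37 °C, followed by 22 h at room temperature, and fluorescence read at ex 535/em 590 nm. Values are percent of untreated controls. […] Pentamidine served as positive control.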

| SMILES | Activity [1] | inhibition of growth at 10 µM [2] | pIC50 (Leishmania amazonensis) | pIC50 (B16) | viability at 72 h, 1 µM [3] | viability at 72 h, 10 µM [4] | inhibition of growth at 10 µM (Plasmodium falciparum [5]) | inhibition of growth at 50 µM [6] | pIC50 (Tubulin) | inhibition (Tubulin (Homo sapiens)) | pIC50 (Plasmodium falciparum [7]) | IC90 (Plasmodium falciparum [7]) | pIC50 [8] |
| --- | --- | --- | --- | --- | --- | --- | --- | --- | --- | --- | --- | --- | --- |
| COc1cc(-c2oc3cc(OC)c(OC)c(O)c3c(=O)c2OC)cc(OC)c1OC | >100 µM | 17.6% | 4.66 | 4.94 | 99.2% | 53.5% | 21.7% | 40.5% | – | – | – | – | – |
| COc1ccc(-c2oc3cc(O)c(OC)c(O)c3c(=O)c2OC)cc1OC | 25 µM | 76.2% | 5.09 | 4.54 | 99.7% | 94.7% | 21.3% | 99.8% | 4.71 | 75.1% | – | – | – |
| COc1cc(-c2oc3cc(O)c(OC)c(O)c3c(=O)c2OC)cc(OC)c1OC | 12.5 µM | 42.9% | 5.02 | 4.04 | 96.1% | 78.2% | 13.2% | 38.1% | 4.67 | 69.9% | – | – | – |
| COc1cc(-c2oc3cc(OC)c(OC)c(OC)c3c(=O)c2OC)cc(OC)c1OC | >100 µM | 25.9% | 4.50 | < 4.00 | 93.8% | 81.2% | 35% | 72.4% | – | – | 5.24 | 10.8 µM | – |
| COc1c(O)c(OC)c2oc(-c3ccc(O)cc3)c(OC)c(=O)c2c1O | >100 µM | 14.6% | 4.56 | < 4.00 | 88.4% | 80.4% | 0.6% | 50.7% | – | – | – | – | – |
| COc1c(-c2ccc(O)cc2)oc2cc(O)cc(O)c2c1=O [ISOKAEMPFERIDE] | >100 µM | 36.6% | 4.84 | 4.12 | 85% | 61% | 2.9% | 93.4% | – | – | – | – | – |
| C[C@@H]1[C@H](O)[C@@H](C)/C=C/C=C/C=C/C=C/C=C/C=C/C=C/[C@H](O[C@@H]2O[C@H](C)[C@@H](O)[C@H](N)[C@@H]2O)C[C@@H]2O[C@](O)(C[C@@H](O)C[C@@H](O)[C@H](O)CC[C@@H](O)C[C@@H](O)CC(=O)O[C@H]1C)C[C@H](O)[C@H]2C(=O)O [AMPHOTERICIN B] | – | – | 7.14 | – | – | – | – | – | – | – | – | – | – |
| COc1ccc(/C=C\c2cc(OC)c(OC)c(OC)c2)cc1O [COMBRETASTATIN A4] | 0.27 µM | – | – | – | – | – | – | – | – | – | – | – | – |
| COc1cc(-c2oc3cc(O)c(OC)c(O)c3c(=O)c2OC)cc(O)c1OC | 1.6 µM | 37.8% | 4.99 | 4.47 | 97.6% | 44.2% | 0% | 82.6% | 4.75 | 99% | – | – | – |
| N=C(N)c1ccc(OCCCCCOc2ccc(C(=N)N)cc2)cc1 [PENTAMIDINE] | – | – | – | – | – | – | – | – | – | – | – | – | 8.15 |
| COc1c(O)cc2oc(-c3ccc(O)cc3)c(OC)c(=O)c2c1O [3,6-DIMETHOXY KAEMPFEROL] | >100 µM | 40.7% | 5.09 | 4.13 | 86.2% | 73.5% | 0% | 88.8% | – | – | – | – | – |
| CC(=O)Oc1ccc(-c2oc3cc(OC(C)=O)cc(O)c3c(=O)c2OC(C)=O)cc1 | >100 µM | 0% | 4.91 | 4.40 | 90.2% | 94.8% | 7.6% | 5.6% | – | – | – | – | – |
| O=c1c(O)c(-c2ccc(O)cc2)oc2cc(O)cc(O)c12 [KAEMPFEROL] | >100 µM | 55.1% | 4.56 | 4.27 | 93.8% | 100% | 0% | 86.5% | – | – | – | – | – |
| COc1cc(O)c2c(=O)c(OC)c(-c3ccc(O)cc3)oc2c1 [KUMATAKENIN] | 50 µM | 25.2% | 4.64 | 4.24 | 81.3% | 38.7% | 7.2% | 26.4% | – | – | – | – | – |
| COc1ccc(-c2oc3cc(OC)cc(O)c3c(=O)c2OC)cc1 | 100 µM | 4.6% | 4.48 | < 4.00 | 99.1% | 100% | 3.9% | 19.9% | – | – | – | – | – |
| COc1ccc(-c2oc3cc(OC)c(OC)c(OC)c3c(=O)c2OC)cc1 | 50 µM | 29.4% | 4.43 | < 4.00 | 88.3% | 93.6% | 0% | 24.9% | – | – | – | – | – |
| COc1ccc(-c2oc3cc(OC)c(OC)c(O)c3c(=O)c2OC)cc1 | >100 µM | 18.3% | 4.83 | < 4.00 | 85.3% | 96.5% | 0% | 8% | – | – | – | – | – |
| COc1ccc(-c2oc3cc(O)c(OC)c(O)c3c(=O)c2OC)cc1 [SANTIN] | 12.5 µM | 33.2% | 4.20 | 4.34 | 90.9% | 40.8% | 0% | 83.1% | 5.24 | 100% | – | – | – |
